According to PubChem BioAssay AID588321 (Southern Research Specialized Biocontainment Screening …, 2011):
The source made the active and inactive calls.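 The calls were made as follows: active = phage lysis blocked by at least 50% at any tested concentration; inactive = the rest.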

What was measured:
[1] = inhibition of K1F phage lysis of E. coli UTI89, confirmation, capsule biogenesis inhibitor project, set 5 (AID 588321); details: E. coli UTI89 K1F phage lysis inhibition, OD600; for inhibition of phage lysis: at 100 µM (top of the series); for CC50: measured here: cytotoxicity
In short: (§1)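 test system = Uropathogenic E. coli UTI89 (K1 capsule) and kpsM mutant cultures | amount = cultures at 1:100 dilution | medium = LB broth | reagent = K1F phage infection | timing = 1.25 h compound pre-incubation before phage, 3 h post-infection, 37 °C with shaking | signal = OD600 absorbance | measure = lysis from OD600 3 h after phage | benchmarks = phage-resistant kpsM mutant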

[2] = system: E. coli UTI89 K1F phage lysis inhibition, OD600; test: as above
In short: as §1

Row | SMILES | inhibition of phage lysis [1] | CC50 [1] | IC50 [2]
1 | COC(=O)c1sc(-c2ccccc2)cc1NC(=O)c1c(F)cccc1F | 29.8% (inactive) | 10.4 µM | –
2 | O=C(O)c1sc(-c2ccccc2)cc1NC(=O)C1CCCC1 | 15.2% (inactive) | – | –
3 | O=C(Nc1cc(-c2ccccc2)sc1C(=O)O)c1cccc(Cl)c1 | – | 52.6 µM | 83.5 µM
4 | O=C(Nc1cc(-c2ccccc2)sc1C(=O)O)c1cc2ccccc2o1 | 10.4% (inactive) | – | –
5 | Cc1ccc(C(=O)Nc2cc(-c3ccccc3)sc2C(=O)O)s1 | – | 63.6 µM | –
6 | O=C(O)c1sc(-c2ccccc2)cc1NC(=O)C1CCCCC1 | 16.1% (inactive) | – | –
7 | O=C(Nc1cc(-c2ccccc2)sc1C(=O)O)c1ccc(Cl)s1 | 10.1% (inactive) | 71.5 µM | –
8 | O=C(Nc1cc(-c2ccccc2)sc1C(=O)O)c1cccc(F)c1 | 18.7% (inactive) | 76.9 µM | –
9 | O=C(Nc1cc(-c2ccccc2)sc1C(=O)O)c1cccs1 | – | 89.3 µM | 82.7 µM
10 | CCOc1ccc(-c2cc(NC(=O)c3c(F)cccc3F)c(C(=O)OC)s2)cc1 | 14.9% (inactive) | > 300 µM | –
11 | Cc1onc(-c2ccccc2)c1C(=O)Nc1cc(-c2ccccc2)sc1C(=O)O | 3.71% (inactive) | 52.6 µM | –
12 | O=C(Nc1cc(-c2ccccc2)sc1C(=O)O)c1ccc2c(c1)OCCO2 | – | 82.1 µM | 42.7 µM
13 | CCOc1ccc(-c2cc(NC(=O)c3cccc(Cl)c3)c(C(=O)O)s2)cc1 | – | 83.9 µM | 45.6 µM
14 | O=C(Nc1cc(-c2ccccc2)sc1C(=O)O)c1ccc(Br)o1 | – | 104 µM | 58.4 µM
15 | O=C(Nc1cc(-c2ccccc2)sc1C(=O)O)c1cc(Cl)c2c(c1)OCCO2 | 6% (inactive) | – | –
16 | Cc1c(C(=O)Nc2cc(-c3ccccc3)sc2C(=O)O)oc2ccccc12 | 5.2% (inactive) | 48.7 µM | –
17 | CCOc1ccc(-c2cc(NC(=O)c3ccc(OC)c(OC)c3)c(C(=O)O)s2)cc1 | – | 82.8 µM | 56 µM
18 | O=C(Nc1ccncc1)c1ccc2ncsc2c1 | – | – | 1.03 µM
